According to ChEMBL document CHEMBL1156343, “Bioactive acridone alkaloids from Swinglea glutinosa” (J Nat Prod, 2001):

Legend:
[1] = Cytotoxicity against human HeLa cells after 72 hrs by [3H]hypoxanthine incorporation assay; assay type: cell-based; conditions: read-out: ED50
In short: (§1)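 HeLa cells grown in RPMI 1640 with 25 mM Hepes, 30 mM NaHCO3 and 5% fetal calf serum. After trypsinization, cells were seeded at 2×10^4 cells/well. Compounds were taken from 10 mg/mL DMSO stocks and diluted in serum-free medium to final 100–0.02 μg/mL (DMSO ≤1% final). Growth was read by [3H]-hypoxanthine incorporation at 24 and 72 h against untreated wells. Three experiments, each in triplicate.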

[2] = Selectivity index, ratio of ED50 for human HeLa cells to IC50 for Plasmodium falciparum Nigerian after 72 hrs by [3H]hypoxanthine incorporation assay; assay type: functional
In short: (§2)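 Ratio of HeLa ED50 to P. falciparum Nigerian-strain IC50 at the same exposure time (24 or 72 h). For the parasite, ring-stage cultures synchronized by gelatine flotation and sorbitol were used at 0.5–1% parasitemia and 1% hematocrit in human red cells with 5% AB+ serum. Compounds ran at final 50–0.01 μg/mL. Growth was read by [3H]-hypoxanthine incorporation, and IC50 was read graphically from inhibition curves.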

[3] = system: Plasmodium falciparum; test: Antiplasmodial activity after 24 hrs against chloroquine-sensitive Plasmodium falciparum Nigerian by [3H]hypoxanthine uptake; assay type: functional, organism-based
In short: (§3)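 P. falciparum continuously cultured in human O± red cells, 1% hematocrit, RPMI 1640 with 25 mM Hepes, 30 mM NaHCO3, 5% human AB+ serum. Cultures synchronized daily by gelatine flotation and 5% sorbitol lysis. Tested mostly at ring stage, 0.5-1% parasitemia. DMSO stocks diluted serum-free to final 50-0.01 µg/mL (DMSO ≤1%). Three experiments in triplicate. IC50 read graphically from concentration versus percent inhibition curves.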

[4] = system: Plasmodium falciparum; test: Antiplasmodial activity after 24 hrs against chloroquine-resistant Plasmodium falciparum FcM29 by [3H]hypoxanthine uptake; assay type: functional, organism-based; in short: as §3
[5] = Cytotoxicity against human HeLa cells after 24 hrs by [3H]hypoxanthine incorporation assay; assay type: cell-based; conditions: read-out: ED50; in short: as §1
[6] = Selectivity index, ratio of ED50 for human HeLa cells to IC50 for Plasmodium falciparum Nigerian after 24 hrs by [3H]hypoxanthine incorporation assay; assay type: functional; in short: as §2
[7] = system: Plasmodium falciparum; test: Antiplasmodial activity after 72 hrs against chloroquine-sensitive Plasmodium falciparum Nigerian by [3H]hypoxanthine uptake; assay type: functional, organism-based; in short: as §3
[8] = system: Plasmodium falciparum; test: Antiplasmodial activity against chloroquine-resistant Plasmodium falciparum FcM29 after 72 hrs by [3H]hypoxanthine uptake; assay type: functional, organism-based; in short: as §3

Row | Structure (SMILES) | CC50 at 72 h [1] | Ratio [2] | IC50 [3] | IC50 [4] | CC50 at 24 h [5] | Ratio [6] | IC50 [7] | IC50 [8]
1 | Cn1c2c(O)cccc2c(=O)c2c(O)cc3c(c21)C=CC(C)(C)O3 | 78 µM | 9 | 11.1 µM | 10.2 µM | 85.5 µM | 7.7 | 8.7 µM | 6.8 µM
2 | CC(C)=CCc1c(O)cc2c(c1O)c(=O)c1c(CC=C(C)C)ccc(O)c1n2C | 52.2 µM | 9.4 | 5.3 µM | 7.9 µM | 47.2 µM | 9 | 5.6 µM | 7.1 µM
3 | CCN(CC)CCCC(C)Nc1ccnc2cc(Cl)ccc12 (centres undefined) [CHLOROQUINE PHOSPHATE] | > 100 µM | – | – | – | > 100 µM | – | – | –
4 | COc1c(O)cc(O)c2c(=O)c3cccc(O)c3n(C)c12 [CITRUSININE-II] | 35.1 µM | 1.8 | 33 µM | 27.1 µM | 16.8 µM | 0.5 | 20.1 µM | 20.5 µM
5 | COc1c(O)c(CC=C(C)C)c(O)c2c(=O)c3cccc(O)c3n(C)c12 [GLYCOCITRINE-IV] | 5.3 µM | 2.1 | 2.5 µM | 2 µM | 0.71 µM | 0.3 | 2.5 µM | 2.3 µM
